Test [1] has as its target T1, Death-associated protein kinase 3 (Homo sapiens, UniProt O43293). Nature of the test: Inhibition of DAPK3 at 1 uM. The method in brief: (§1)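 Single-concentration screen of recombinant DAPK3 in the standard Z'-LYTE Ser/Thr 13 peptide reaction: peptide substrate and ATP in 50 mM HEPES pH 7.4, 10 mM MgCl2, 0.01% Brij-35, 0.5% DMSO. Percent inhibition of enzyme activity was read at the stated final compound concentration.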
Target sequence in this assay (O43293 whole entry, looked up): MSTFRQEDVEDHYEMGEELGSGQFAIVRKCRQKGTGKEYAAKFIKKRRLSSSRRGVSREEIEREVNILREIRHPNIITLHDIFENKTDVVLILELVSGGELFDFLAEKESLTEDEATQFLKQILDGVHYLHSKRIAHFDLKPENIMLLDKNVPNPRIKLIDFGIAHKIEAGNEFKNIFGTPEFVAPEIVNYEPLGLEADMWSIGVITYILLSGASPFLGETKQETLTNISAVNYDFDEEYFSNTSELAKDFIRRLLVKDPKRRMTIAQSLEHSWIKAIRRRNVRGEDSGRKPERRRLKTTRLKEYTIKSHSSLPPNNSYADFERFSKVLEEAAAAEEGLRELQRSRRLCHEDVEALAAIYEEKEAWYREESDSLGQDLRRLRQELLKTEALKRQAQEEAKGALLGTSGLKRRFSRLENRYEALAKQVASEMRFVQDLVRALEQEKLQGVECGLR

In test [2] the target is T1, Death-associated protein kinase 3. The test is described as follows: Inhibition of DAPK3 at 10 uM. The essentials: as §1
Target sequence in this assay (O43293 whole entry, looked up): as above
Test [3] addresses Serine/threonine-protein kinase PAK 2 (Homo sapiens) (UniProt Q13177). Nature of the test: Inhibition of PAK2 at 10 uM.
Test [4] has as its target Vascular endothelial growth factor receptor 2 (Homo sapiens, UniProt P35968). The test is described as follows: Inhibition of KDR. The method in brief: (§2)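 Selectivity panel run with ProfilerPro kinase kits following the kit protocol. Activity against each kinase was reported as an IC50 range: below 1 μM, between 1 and 10 μM, or above 10 μM.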
The target of test [5] is Hepatocyte growth factor receptor (Homo sapiens) (UniProt P08581). The test is described as follows: Inhibition of MET at 10 uM. The essentials:
as §2

Test [6] is described as follows: Inhibition of p70S6K. The method in brief:
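Selectivity panel of kinases run with a commercial profiling kit according to the kit protocol. Inhibition is reported only as IC50 bands: below 1 μM, 1–10 μM, or above 10 μM.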

Test [7] concerns the target Ribosomal protein S6 kinase alpha-5 (Homo sapiens) (UniProt O75582). The test is described as follows: Inhibition of MSK1 at 10 uM. The essentials:
as §2

Test [8] concerns the target Tyrosine-protein kinase Fyn (Homo sapiens) (UniProt P06241). The test is described as follows: Inhibition of FYN at 10 uM. The method in brief:
as §2

In test [9] the target is Casein kinase I isoform delta (Homo sapiens, UniProt P48730). The test is described as follows: Inhibition of CK1delta. The essentials: as §2
Test [10] can be described thus: Inhibition of PKGalpha at 10 uM.
Test [11] has as its target Tyrosine-protein kinase Lck (Homo sapiens) (UniProt P06239). Nature of the test: Inhibition of LCK at 10 uM. The essentials:
as §2

For test [12], the target named is Tyrosine-protein kinase BTK (Homo sapiens) (UniProt Q06187). The test is described as follows: Inhibition of BTK at 10 uM. The method in brief:
as §2

In test [13] the target is Receptor-type tyrosine-protein kinase FLT3 (Homo sapiens) (UniProt P36888). Nature of the test: Inhibition of FLT3 at 10 uM.
Test [14] has as its target Tyrosine-protein kinase SYK (Homo sapiens) (UniProt P43405). The test is described as follows: Inhibition of SYK at 10 uM.
Test [15] concerns the target Serine/threonine-protein kinase Sgk1 (Homo sapiens, UniProt O00141). The test is described as follows: Inhibition of SGK1. The essentials: as §2
For test [16], the target named is Proto-oncogene tyrosine-protein kinase Src (Homo sapiens) (UniProt P12931). Nature of the test: Inhibition of SRC at 10 uM.
The target in test [17] is Protein kinase C beta type (Homo sapiens) (UniProt P05771). Nature of the test: Inhibition of PKCbeta2 at 10 uM.
Test [18] concerns the target Interleukin-1 receptor-associated kinase 4 (Homo sapiens) (UniProt Q9NWZ3). Nature of the test: Inhibition of IRAK4 at 10 uM. The method in brief: as §2
Test [19] concerns the target MAP kinase-activated protein kinase 2 (Homo sapiens) (UniProt P49137). Nature of the test: Inhibition of MAPKAPK2 at 10 uM. The essentials: as §2
In test [20] the target is Mitogen-activated protein kinase 14 (Homo sapiens) (UniProt Q16539). The test is described as follows: Inhibition of p38alpha at 10 uM.
The target of test [21] is Calcium/calmodulin-dependent protein kinase type IV (Homo sapiens) (UniProt Q16566). The test is described as follows: Inhibition of CAMK4 at 10 uM. The method in brief: as §2
Test [22] deals with RAC-alpha serine/threonine-protein kinase (Homo sapiens) (UniProt P31749). The test is described as follows: Inhibition of AKT1 at 10 uM.
For test [23], the target named is Rho-associated protein kinase 2 (Homo sapiens) (UniProt O75116). The test is described as follows: Inhibition of ROCK2 at 10 uM.
The target in test [24] is Serine/threonine-protein kinase Chk2 (Homo sapiens) (UniProt O96017). Nature of the test: Inhibition of CHK2 at 10 uM. The essentials:
as §2

The target in test [25] is Tyrosine-protein kinase Lyn (Homo sapiens) (UniProt P07948). The test is described as follows: Inhibition of LYN at 10 uM. The method in brief:
as §2

Test [26] concerns the target Protein kinase C zeta type (Homo sapiens) (UniProt Q05513). Nature of the test: Inhibition of PKCzeta at 10 uM.
Test [27] concerns the target Serine/threonine-protein kinase Chk1 (Homo sapiens) (UniProt O14757). The test is described as follows: Inhibition of CHK1 at 10 uM. The method in brief:
as §2

In test [28] the target is Dual specificity tyrosine-phosphorylation-regulated kinase 1A (Homo sapiens, UniProt Q13627). The test is described as follows: Inhibition of […]. The essentials:
as §2

The target in test [29] is Mitogen-activated protein kinase kinase kinase kinase 4 (Homo sapiens) (UniProt O95819). The test is described as follows: Inhibition of HGK at 10 uM.
Test [30] deals with RAF proto-oncogene serine/threonine-protein kinase (Homo sapiens) (UniProt P04049). The test is described as follows: Inhibition of c-Raf at 10 uM.
For test [31], the target named is Insulin-like growth factor 1 receptor (Homo sapiens) (UniProt P08069). Nature of the test: Inhibition of IGF1R at 10 uM.
Test [32] is described as follows: Inhibition of PKA at 10 uM.
Test [33] in a line: Inhibition of CAMK2 at 10 uM.
The target of test [34] is Glycogen synthase kinase-3 beta (Homo sapiens) (UniProt P49841). Nature of the test: Inhibition of GSK3-beta at 10 uM.
Test [35] addresses Serine/threonine-protein kinase D2 (Homo sapiens) (UniProt Q9BZL6). The test is described as follows: Inhibition of PKD2 at 10 uM.
Test [36] deals with Cyclin-dependent kinase 2 (Homo sapiens) (UniProt P24941). Nature of the test: Inhibition of CDK2 at 10 uM. The method in brief: as §2
Test [37] addresses Tyrosine-protein kinase ABL1 (Homo sapiens) (UniProt P00519). The test is described as follows: Inhibition of ABL at 10 uM.
The target of test [38] is MAP kinase-activated protein kinase 5 (Homo sapiens) (UniProt Q8IW41). The test is described as follows: Inhibition of PRAK at 10 uM. The method in brief:
as §2

Test [39] concerns the target Death-associated protein kinase 1 (Homo sapiens, UniProt P53355). The test is described as follows: Inhibition of DAPK1. The essentials: (§3)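 IC50 runs used the Z'-LYTE Ser/Thr 13 peptide format. Human recombinant DAPK1 was at 2.6 μg/mL final; DAPK3 was recombinant. Each kinase was incubated with 10 μM ATP and a range of inhibitor concentrations in 50 mM HEPES pH 7.4, 10 mM MgCl2, 0.01% Brij-35, 0.5% DMSO, with peptide substrate.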

Test [40] has as its target Insulin receptor (Homo sapiens) (UniProt P06213). Nature of the test: Inhibition of INSR at 10 uM.
The target of test [41] is Aurora kinase A (Homo sapiens) (UniProt O14965). The test is described as follows: Inhibition of AurA at 10 uM.
Test [42] has as its target Fibroblast growth factor receptor 1 (Homo sapiens, UniProt P11362). The test is described as follows: Inhibition of FGFR1. The essentials:
as §2

Test [43] has as its target Serine/threonine-protein kinase MARK1 (Homo sapiens) (UniProt Q9P0L2). Nature of the test: Inhibition of MARK1 at 10 uM.
Test [44] has as its target Mitogen-activated protein kinase 1 (Homo sapiens, UniProt P28482). Nature of the test: Inhibition of Erk2. The essentials:
as §2

The target in test [45] is Mitogen-activated protein kinase 3 (Homo sapiens) (UniProt P27361). The test is described as follows: Inhibition of Erk1 at 10 uM.
The target of test [46] is T1, Death-associated protein kinase 3. The test is described as follows: Inhibition of DAPK3. The essentials: as §3
Target sequence in this assay (O43293 whole entry): as the sequence (O43293 whole entry, looked up) above
Test [47] has as its target MAP/microtubule affinity-regulating kinase 3 (Homo sapiens) (UniProt P27448). The test is described as follows: Inhibition of c-TAK1 at 10 uM. The method in brief:
as §2

The target in test [48] is RAC-beta serine/threonine-protein kinase (Homo sapiens) (UniProt P31751). Nature of the test: Inhibition of AKT2 at 10 uM.
Test [49] has as its target Serine/threonine-protein kinase pim-2 (Homo sapiens) (UniProt Q9P1W9). Nature of the test: Inhibition of PIM2 at 10 uM.
The nature of test [50]: Inhibition of AMPK at 10 uM.
Test [51] concerns the target Serine/threonine-protein kinase 3 (Homo sapiens) (UniProt Q13188). Nature of the test: Inhibition of MST2 at 10 uM. The essentials: as §2
The target in test [52] is Ribosomal protein S6 kinase alpha-1 (Homo sapiens) (UniProt Q15418). The test is described as follows: Inhibition of RSK1 at 10 uM. The method in brief: as §2

Calls of active or inactive are those of the source. The calls are words filed in the database; no cut-off is given here. A value given as a limit tells only on which side of the number the result lay.

Data on 8 compounds can be found in ChEMBL document CHEMBL1154675, “Identification of death-associated protein kinases inhibitors using structure-based virtual screening” (J Med Chem, 2009).

Sequence of Tyrosine-protein kinase Lck (Homo sapiens) (P06239 2-509 limits assumed): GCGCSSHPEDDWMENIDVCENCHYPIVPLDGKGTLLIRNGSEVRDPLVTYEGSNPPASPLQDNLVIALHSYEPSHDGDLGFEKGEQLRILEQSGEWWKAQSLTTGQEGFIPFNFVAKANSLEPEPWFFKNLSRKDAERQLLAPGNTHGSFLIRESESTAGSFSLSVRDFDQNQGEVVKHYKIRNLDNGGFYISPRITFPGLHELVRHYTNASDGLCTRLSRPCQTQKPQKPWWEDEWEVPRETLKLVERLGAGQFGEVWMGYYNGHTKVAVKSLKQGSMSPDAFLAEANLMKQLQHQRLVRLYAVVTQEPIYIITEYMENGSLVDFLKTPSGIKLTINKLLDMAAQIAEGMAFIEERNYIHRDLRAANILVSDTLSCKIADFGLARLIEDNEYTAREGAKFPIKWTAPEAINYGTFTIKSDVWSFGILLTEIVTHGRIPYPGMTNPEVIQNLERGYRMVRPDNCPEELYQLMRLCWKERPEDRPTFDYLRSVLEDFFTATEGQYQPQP
Sequence of Serine/threonine-protein kinase MARK1 (Homo sapiens) (Q9P0L2 whole entry, looked up): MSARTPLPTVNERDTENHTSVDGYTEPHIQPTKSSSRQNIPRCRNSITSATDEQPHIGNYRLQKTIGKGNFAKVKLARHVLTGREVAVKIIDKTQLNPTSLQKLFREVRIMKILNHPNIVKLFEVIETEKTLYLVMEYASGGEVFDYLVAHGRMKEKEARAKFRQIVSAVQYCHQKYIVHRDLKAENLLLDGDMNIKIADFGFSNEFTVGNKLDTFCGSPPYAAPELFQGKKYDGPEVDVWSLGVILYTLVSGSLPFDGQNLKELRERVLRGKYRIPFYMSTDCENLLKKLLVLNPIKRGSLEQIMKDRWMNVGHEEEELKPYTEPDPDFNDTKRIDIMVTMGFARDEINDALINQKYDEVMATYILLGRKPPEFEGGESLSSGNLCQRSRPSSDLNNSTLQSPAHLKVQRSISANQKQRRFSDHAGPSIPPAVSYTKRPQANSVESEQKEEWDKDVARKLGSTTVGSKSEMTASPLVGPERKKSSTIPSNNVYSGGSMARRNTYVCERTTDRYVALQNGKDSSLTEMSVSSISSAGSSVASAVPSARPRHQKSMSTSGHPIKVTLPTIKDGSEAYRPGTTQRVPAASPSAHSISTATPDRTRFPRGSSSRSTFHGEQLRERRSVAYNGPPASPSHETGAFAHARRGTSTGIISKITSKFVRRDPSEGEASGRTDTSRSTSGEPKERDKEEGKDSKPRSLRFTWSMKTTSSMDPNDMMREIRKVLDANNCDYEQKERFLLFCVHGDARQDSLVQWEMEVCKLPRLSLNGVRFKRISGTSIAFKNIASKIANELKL
Sequence of Calcium/calmodulin-dependent protein kinase type IV (Homo sapiens) (Q16566 whole entry): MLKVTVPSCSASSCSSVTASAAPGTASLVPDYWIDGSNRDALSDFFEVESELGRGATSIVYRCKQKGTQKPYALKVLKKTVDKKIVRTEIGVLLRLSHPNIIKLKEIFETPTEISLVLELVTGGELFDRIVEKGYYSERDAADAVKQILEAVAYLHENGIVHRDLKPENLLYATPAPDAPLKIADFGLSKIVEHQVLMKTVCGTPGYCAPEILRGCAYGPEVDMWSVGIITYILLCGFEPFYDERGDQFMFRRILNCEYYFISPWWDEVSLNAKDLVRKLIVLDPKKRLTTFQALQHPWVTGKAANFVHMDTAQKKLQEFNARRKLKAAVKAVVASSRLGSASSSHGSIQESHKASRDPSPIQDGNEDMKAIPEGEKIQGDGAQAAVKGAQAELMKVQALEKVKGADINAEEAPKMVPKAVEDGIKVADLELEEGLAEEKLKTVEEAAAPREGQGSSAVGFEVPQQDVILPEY
Sequence of Glycogen synthase kinase-3 beta (Homo sapiens) (P49841 whole entry, looked up): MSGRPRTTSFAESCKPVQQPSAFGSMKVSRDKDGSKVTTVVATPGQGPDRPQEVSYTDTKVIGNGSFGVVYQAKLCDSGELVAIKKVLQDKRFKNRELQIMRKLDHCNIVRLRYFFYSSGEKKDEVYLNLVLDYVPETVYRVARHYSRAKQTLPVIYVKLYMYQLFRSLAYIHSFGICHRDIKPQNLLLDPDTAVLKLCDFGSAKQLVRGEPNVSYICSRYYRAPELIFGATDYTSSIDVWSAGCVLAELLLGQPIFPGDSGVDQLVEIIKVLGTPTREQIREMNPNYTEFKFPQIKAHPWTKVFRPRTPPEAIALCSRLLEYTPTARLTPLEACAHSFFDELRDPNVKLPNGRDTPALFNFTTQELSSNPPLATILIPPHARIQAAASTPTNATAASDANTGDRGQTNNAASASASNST
Sequence of Insulin receptor (Homo sapiens) (P06213 28-758 limits assumed): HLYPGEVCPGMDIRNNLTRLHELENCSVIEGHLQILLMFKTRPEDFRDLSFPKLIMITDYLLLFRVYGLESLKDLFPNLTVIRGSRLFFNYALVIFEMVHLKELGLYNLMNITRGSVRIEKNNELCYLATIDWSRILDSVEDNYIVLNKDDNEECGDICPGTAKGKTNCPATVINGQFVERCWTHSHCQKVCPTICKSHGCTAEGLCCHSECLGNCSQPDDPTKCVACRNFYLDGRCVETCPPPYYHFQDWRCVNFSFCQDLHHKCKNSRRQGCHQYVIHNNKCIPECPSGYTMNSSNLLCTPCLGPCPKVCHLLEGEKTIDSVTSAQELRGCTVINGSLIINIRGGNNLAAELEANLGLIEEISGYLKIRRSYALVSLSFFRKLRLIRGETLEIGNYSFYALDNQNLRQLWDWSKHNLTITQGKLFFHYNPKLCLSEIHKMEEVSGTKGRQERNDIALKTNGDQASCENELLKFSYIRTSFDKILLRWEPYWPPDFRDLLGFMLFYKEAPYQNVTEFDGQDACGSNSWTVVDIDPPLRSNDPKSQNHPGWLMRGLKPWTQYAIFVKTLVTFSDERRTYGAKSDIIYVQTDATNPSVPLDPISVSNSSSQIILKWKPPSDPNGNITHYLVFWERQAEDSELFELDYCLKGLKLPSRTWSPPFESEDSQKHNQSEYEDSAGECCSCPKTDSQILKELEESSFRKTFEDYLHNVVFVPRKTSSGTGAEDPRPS
Sequence of Insulin receptor (Homo sapiens) (P06213 763-1382 limits assumed): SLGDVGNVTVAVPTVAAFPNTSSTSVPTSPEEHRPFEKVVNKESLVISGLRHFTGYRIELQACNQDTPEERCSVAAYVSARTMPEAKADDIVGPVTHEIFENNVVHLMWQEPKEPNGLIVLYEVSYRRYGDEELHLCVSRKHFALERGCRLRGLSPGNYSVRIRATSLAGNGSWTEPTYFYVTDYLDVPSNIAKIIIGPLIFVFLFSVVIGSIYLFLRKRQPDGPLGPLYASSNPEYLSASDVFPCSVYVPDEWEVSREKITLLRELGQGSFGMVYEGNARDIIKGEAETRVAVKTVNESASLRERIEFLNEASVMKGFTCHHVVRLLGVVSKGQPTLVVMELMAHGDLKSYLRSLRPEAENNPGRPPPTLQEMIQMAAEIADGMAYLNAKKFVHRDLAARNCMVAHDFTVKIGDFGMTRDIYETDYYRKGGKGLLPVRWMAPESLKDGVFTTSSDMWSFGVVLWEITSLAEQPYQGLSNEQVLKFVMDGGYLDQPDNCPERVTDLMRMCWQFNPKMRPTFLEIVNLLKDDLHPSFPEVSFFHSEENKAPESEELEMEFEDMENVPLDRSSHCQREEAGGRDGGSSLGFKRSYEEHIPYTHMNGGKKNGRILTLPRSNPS
Sequence of Fibroblast growth factor receptor 1 (P11362 whole entry): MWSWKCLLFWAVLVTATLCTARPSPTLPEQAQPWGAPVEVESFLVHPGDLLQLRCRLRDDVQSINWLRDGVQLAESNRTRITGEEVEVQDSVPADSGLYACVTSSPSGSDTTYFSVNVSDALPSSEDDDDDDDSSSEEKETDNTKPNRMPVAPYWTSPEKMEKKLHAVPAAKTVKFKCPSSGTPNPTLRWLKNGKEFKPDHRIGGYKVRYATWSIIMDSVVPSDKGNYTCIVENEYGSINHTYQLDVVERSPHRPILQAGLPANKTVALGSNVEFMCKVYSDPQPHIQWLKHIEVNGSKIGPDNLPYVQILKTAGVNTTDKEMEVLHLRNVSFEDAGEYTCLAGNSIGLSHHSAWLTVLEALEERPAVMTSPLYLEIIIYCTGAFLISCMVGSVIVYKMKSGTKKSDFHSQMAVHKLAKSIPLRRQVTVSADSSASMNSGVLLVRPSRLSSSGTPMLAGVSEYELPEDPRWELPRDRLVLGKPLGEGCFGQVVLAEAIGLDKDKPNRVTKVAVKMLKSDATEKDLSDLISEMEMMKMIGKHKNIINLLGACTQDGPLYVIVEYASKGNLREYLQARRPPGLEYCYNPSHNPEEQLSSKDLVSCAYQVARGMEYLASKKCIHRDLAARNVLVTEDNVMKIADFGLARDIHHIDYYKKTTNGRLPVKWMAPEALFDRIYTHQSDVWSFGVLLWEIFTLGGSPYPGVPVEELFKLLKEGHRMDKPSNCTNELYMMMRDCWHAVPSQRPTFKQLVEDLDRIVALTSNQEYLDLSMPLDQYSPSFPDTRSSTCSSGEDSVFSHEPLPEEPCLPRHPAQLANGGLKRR

The inhibition is the drop in the measured response relative to a control, in per cent. In the case of `Cc1ccccc1C1=N/C(=C\c2cccnc2)C(=O)O1`, the inhibition in [1] came out at 3%; in test [2], 58%.
Take `Cc1ccc2nc(-c3ccncc3)cc(C(=O)O)c2c1`: the inhibition amounted to 3% in test [1] and 58% in test [2].
By IC50 is commonly meant the concentration that gives 50% inhibition. On to `O=C1OC(/C=C/c2ccccc2)=NC/1=C\c1cccnc1`, for which the inhibition entry in test [3], in test [5], in test [7], in [8], in test [10] and in [11] was “inactive” throughout. Also, the inhibition result in test [12], in test [13], in test [14], in [16], in [17] and in [18] was “inactive” in each case. The inhibition entry in [19], in test [20], in test [21], in test [22], in [23] and in [24] was “inactive” in each case. The inhibition entry in test [25], in [26], in [27], in test [29], in [30] and in test [31] was “inactive” throughout. For the same compound, the inhibition result in test [32], in test [33], in [34], in [35], in test [36] and in test [37] was “inactive” throughout. Also, the inhibition entry in [38], in [40], in [41], in [43], in test [45] and in test [47] was “inactive” each time. Also, the inhibition entry in test [48], in test [49], in test [50], in test [51] and in test [52] was “inactive” each time. The IC50 in [4] is above 10 µM; in [6], below 10 µM; in test [9] it was above 10 µM; in test [15], above 10 µM; in [28] it was above 10 µM; in [39], below 1 µM. Also, the IC50 was above 10 µM in test [42], above 10 µM in test [44] and below 1 µM in test [46]. The results for the inhibition in test [1] and in [2] were 3% and 58%, respectively.
Consider `O=C1OC(c2ccccc2)=N/C1=C\c1cccnc1`, for which the inhibition in [1] stood at 71%; in test [2], 84%.
For `O=C1OC(c2cccc(Cl)c2[N+](=O)[O-])=N/C1=C\c1cccnc1`, in that order: 3% and 58%.
As to `O=C1OC(C23CC4CC(CC(C4)C2)C3)=N/C1=C\c1cccnc1`, the inhibition in test [1] was found to be 3%; in [2] it was 58%.
With `Cc1c(O)ccc2c(CN3CCN(C)CC3)cc(=O)oc12`, the results for the inhibition in [1] and in test [2] were 12% and 54%, respectively.
For `Cc1cccc2c(C(=O)O)cc(-c3ccncc3)nc12`, in that order: 2% and 72%.
